TNF death inh – TNF-alpha cell death inhibition in Jurkat FADD-/- cells; Jurkat FADD-/- TNF necroptosis rescue, ATP luminescence, 24 h; 0 = TNF only, 100 = no-TNF cells; activation (protection from cell death), % at 10 µM; actives 0.068% (n = 220,000); AID 463075;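 active = activation, meaning protection from cell death, of at least 50% relative to plate controls; inactive = activation below 50%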;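 note: necroptosis triggered by 40 ng/mL TNF-alpha added together with compound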
MDM2 E3 inh – Mdm2 E3 ligase (human) inhibition | Q00987 | cell-based MDM2 ubiquitination luciferase reporter, 2 h; 0 = plate control, 100 = twice control, blank-subtracted | signal enhancement, % at 5 µM | actives 0.11% (n = 210,000);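 active = signal enhancement of 30% or more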;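 note: luminescence tracks abundance of the self-degrading MDM2-luciferase fusion protein; higher signal means inhibition of MDM2 E3 ligase activity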
Target sequence (Q00987 whole entry, looked up, the tested form may be a part): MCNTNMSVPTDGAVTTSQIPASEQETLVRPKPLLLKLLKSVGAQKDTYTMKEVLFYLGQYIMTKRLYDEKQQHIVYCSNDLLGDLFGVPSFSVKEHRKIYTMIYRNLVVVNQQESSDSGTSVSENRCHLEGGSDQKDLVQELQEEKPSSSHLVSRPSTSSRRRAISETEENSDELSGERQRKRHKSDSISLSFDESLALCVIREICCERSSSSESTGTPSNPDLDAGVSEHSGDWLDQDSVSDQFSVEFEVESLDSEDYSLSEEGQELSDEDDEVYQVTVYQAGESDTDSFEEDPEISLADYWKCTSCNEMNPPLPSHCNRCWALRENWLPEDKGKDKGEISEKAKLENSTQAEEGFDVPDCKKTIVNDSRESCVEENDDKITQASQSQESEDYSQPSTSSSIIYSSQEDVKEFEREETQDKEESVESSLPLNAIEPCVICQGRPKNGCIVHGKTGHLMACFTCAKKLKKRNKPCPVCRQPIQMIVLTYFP
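system = mammalian cells stably expressing self-ubiquitinating, self-degrading MDM2 E3–luciferase fusion | quantity = 2000 cells per well seeded | incubation = 4 h cell settling then 2 h compound exposure, 37 °C | signal = SteadyLite luminescence, 15 min reagent step | benchmarks = plate control and blank wells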
E-sel TNF inh – blocks E-selectin expression induced by TNF alpha; actives 0.71% (n = 120,000); inhibition, % at 2 µM; HUVEC TNFa-induced E-selectin immunofluorescence, high content;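 active = inhibition above the batch mean plus 3 SD, and confirmed as a hit on visual image review, cut at about 43% in these data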;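 note: 0% = TNF-stimulated DMSO wells and 100% = unstimulated control wells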
zVAD death inh – blocks zVAD induced death of L929 cells; viability rescue, % at 10 µM; actives 0.38% (n = 220,000); L929 zVAD necroptosis rescue, ATP luminescence, 24 h; with zVAD 60 µM; AID 1377;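 active = activation, scaled between plate controls, above about 75%, limit read from the data; inactive = activation under that limit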;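 note: 0% = zVAD with DMSO and 100% = DMSO alone without zVAD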
HSV augment – HSV replication enhancement; HSV replication augmentation in cells, fold increase; maximum fold increase; actives 0.005% (n = 220,000); in the data active = maximum fold increase above about 1.5; tested in PC3 cells
* = called active by the depositor; i = inactive; nt = no result given. An excerpt weighted towards active compounds, which were near 0.89% of everything screened.

SMILES	TNF death inh	MDM2 E3 inh	E-sel TNF inh	zVAD death inh	HSV augment
COc1cccc(-c2cc(C(F)(F)F)n3nc(C(=O)N4CCCCC4c4cccnc4)cc3n2)c1 (configuration not stated)	-2	-2	-1	10	i
Cc1cccc(C)c1OCCNC(=O)C(=O)NCc1ccco1	-6	-4	nt	-2	i
COc1ccc(C(=O)NCCNC(C)=O)cc1S(=O)(=O)NCc1ccc(Cl)cc1	1	-17	57*	3	i
Cc1cccc(NC(=O)C2CCCN2C(=O)NC2CCCCC2)c1 (configuration not stated)	1	-1	nt	9	i
Cn1nnnc1SCc1nnc(-c2ccc(Cl)cc2)o1	1	-4	63*	1	i
COc1ccccc1NC(=S)N(Cc1ccco1)Cc1cc2cccc(C)c2[nH]c1=O	3	-6	61*	0	i
COc1ccc(OC)c2sc(NC(=O)CCS(=O)(=O)c3ccccc3)nc12	-2	nt	93*	1	i
COC(=O)CCc1nc2ccccc2[nH]c1=O	-1	7	-10	0	i
Cc1ccc(C2C3=C(CCCC3=O)Nc3c2c(C)nn3-c2ccccn2)o1 (configuration not stated)	1	-1	nt	-1	i
CCC(C)(C(=O)NC1CCCCC1)N(C(=O)CC1NC(=O)NC1=O)c1c(C)n(C)n(-c2ccccc2)c1=O (configuration not stated)	2	4	-10	2	i
CCOC(=O)c1cc(-c2ccccc2)sc1NC(=S)Nc1cccc(C)n1	-1	-13	54*	0	i
CC(C)(C)n1cnc2cc(NS(=O)(=O)c3ccccc3)ccc21	1	2	-6	0	i
CCOC(=O)C1C(c2cc(OC)c(O)c(OC)c2)NC(=S)NC1(O)C(F)(F)F (configuration not stated)	1	-19	72*	0	i
COc1ccc(Nc2nc(-c3ccccc3)nc3ccccc23)cc1S(=O)(=O)N1CCOCC1	-10	nt	nt	1	i
COc1ccc(C)cc1N1C(=N)/C(=C2/Nc3ccccc3S2)C(c2ccccc2)C1=O (configuration not stated)	-19	5	-32	nt	i
CC(C)(C)C1=CC(=O)C(=O)C(C(C)(C)C)=C1	-19	26	89*	2	i
Cc1ccc(CNC(=O)COC(=O)CCC(=O)c2cccs2)cc1	-1	-6	5	2	i
Nc1ncnc(N2CCc3ccccc32)c1[N+](=O)[O-]	-4	-29	nt	1	i
c1ccc2nc3c(cc2c1)CCCCC3	4	nt	nt	1	i
CCOC(=O)C1C(c2ccc(OC)cc2)N(C)OC1(O)C(F)(F)F (configuration not stated)	2	7	nt	0	i
Cc1ccc(C)c(NC(=O)c2cnn3ccccc23)c1	-1	-8	17	85*	i
CN1N=C2c3ccccc3CCCC2C1c1ccc(F)cc1 (configuration not stated)	-2	-39	nt	0	i
O=C(/C=C/c1ccccc1)Nc1ncn[nH]1	-17	-13	60*	3	i
N#Cc1cc2sc3nnc(-c4ccncc4)n3c2cc1C#N	0	1	58*	12	i
CC(=O)Nc1ccc(S(=O)(=O)N2CCN=C2SCc2cccnc2)cc1	0	32*	12	14	nt
SMILES	TNF death inh	MDM2 E3 inh	E-sel TNF inh	zVAD death inh	HSV augment
O=C(Nc1ccccc1Cl)c1cc(S(=O)(=O)N2CCCCC2)ccc1N1CCOCC1	-5	-11	-24	0	i
CC(NC(=O)COc1ccc(Br)cc1)C(=O)O (configuration not stated)	-9	0	9	0	i
CCN(/N=C/c1ccc(Cl)cc1)c1cc(=O)n(C)c(=O)[nH]1	2	-14	62*	15	i
CC(=O)Nc1ccc(NC(=O)CCNS(=O)(=O)c2cccc3nsnc23)cc1	0	-10	29	0	i
CCC(CC)c1nnc(NC(=O)Cc2ccccc2[N+](=O)[O-])s1	1	9	nt	0	i
Cc1cccc2c1c1ccc3c(c1n2C)C(=O)C=CC3=O	-23	54*	nt	13	i
CC(C)C(C(=O)O)N1CCS(=O)(=O)CC1 (configuration not stated)	0	-12	80*	1	i
O=C(Cn1ncc(Cl)c(Cl)c1=O)NCC1CCCCC1	-13	80*	13	-1	i
Cn1cc(Cl)c(C(=O)NNC(=S)NCc2ccco2)n1	1	-17	73*	2	i
Nc1cccc(-n2nncc2-c2ccc(Cl)cc2)c1	-2	15	65*	0	i
CCn1c(COc2c(C)cccc2C)nnc1SCC(=O)N1CCN(c2ccccc2)CC1	-8	-33	-19	0	i
Cc1cccc(OCCCC(=O)O)c1	-1	5	65*	0	i
Cc1ccc(C(=O)NCC#N)cc1	0	-12	-13	0	i
O=C(OCC1CC(c2ccccn2)=NO1)c1ccc(Br)cc1 (configuration not stated)	1	6	96*	-1	i
Cc1cccc(OCc2nnc(N)s2)c1C	-2	-8	71*	0	i
COc1cc(C(=O)OCC(=O)c2c(N)n(C)c(=O)n(C)c2=O)ccc1OCCC(C)C	1	4	nt	1	i
COc1ccc(C(=O)/C=C/c2ccc(F)cc2)c(OC(=O)c2ccc([N+](=O)[O-])cc2)c1	-11	-6	70*	1	i
N#CC(C#N)=C1C=CC=CN1/C(=C\c1ccccc1Cl)C(=O)c1ccccc1	-19	-2	69*	nt	i
CCOC(=O)N1CCN(C(=O)CCNS(=O)(=O)c2cc(Br)cnc2N)CC1	18	-3	nt	86*	i
Cc1ccc(S(=O)(=O)N/N=C/c2cccc3nccnc23)cc1	-13	-29	nt	1	i
CC(=O)N[C@@H](Cc1c[nH]c2ccccc12)C(=O)OCC(=O)Nc1ccc(S(=O)(=O)N(C)C)cc1	0	-4	75*	5	i
CC(NC(=O)COc1cccc(Br)c1)C(=O)O (configuration not stated)	1	-44	77*	0	nt
COc1cccc(/C=C/C(=O)N2CCN(c3n[nH]c(=O)[nH]c3=O)CC2)c1OC	0	-11	nt	2	i
CC(C)(C)SCCNC(=O)CSCc1ccc([N+](=O)[O-])cc1	1	1	8	0	nt
O=C(c1ccco1)N(c1ccccn1)c1ccccn1	0	-11	-15	0	i
Cc1nn(CCCC(=O)NCc2ccccc2)c(C)c1[N+](=O)[O-]	0	40*	-11	0	i
COc1ccc(C(=O)/C=C/c2cccs2)c(OC(=O)c2cccc([N+](=O)[O-])c2)c1	-13	-4	8	0	i
COc1ccc(-n2nnnc2-c2cnc(N3CCCC3)nc2C(F)(F)F)cc1	-8	-42	100*	0	i
Cc1ccc(CNc2ccc(S(=O)(=O)N3CCOCC3)cc2[N+](=O)[O-])cc1	1	-6	76*	1	i

Bioassay records: PubChem, several laboratories
